Reference: ChEMBL document CHEMBL1926559, “Metabolic and electrochemical mechanisms of dimeric naphthoquinones cytotoxicity in breast cancer cells” (Bioorg Med Chem, 2011)
Activity calls are given as the source filed them. The rule behind the calls is not given here.

Assays:
MDA-MB-453 [1] = test: Cytotoxicity against DCFDA-treated human MDA-MB-453 cells assessed as increase in ROS production after 30 mins by flow cytometric analysis; format: functional
Outline: (§1)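 Cells preloaded with 5μM carboxy-DCFDA for 30 min, then exposed to 20 μM compound or DMSO for 2 h, collected and analysed by flow cytometry (488 nm excitation, 530 nm emission); percentage of fluorescent cells vs DMSO; triplicate samples, two separate experiments.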

MCF7 [2] = test: Cytotoxicity against DCFDA-treated human MCF7 cells assessed as increase in ROS production […] by flow cytometric analysis; format: functional, cell-based; outline: as §1
MCF7 [3] = test: Antiproliferative activity against human MCF7 cells assessed as cell survival at 50 uM by trypan blue exclusion assay relative to control; format: functional; details: read-out: Survival
Outline: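 MCF-7 cells kept in DMEM with 10% fetal bovine serum and 1% antibiotics at 37°C, 5% CO2, grown at 1×10⁵ cells/mL. Cells were exposed to DMSO vehicle or DMSO-dissolved compound. Viability was scored by trypan blue exclusion cell counts, done in triplicate and given as mean ± SD. Survival was expressed relative to the DMSO control.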

MDA-MB-453 [4] = test: Antiproliferative activity against human MDA-MB-453 cells assessed as decrease in ATP level in viable cells at 10 uM after 4 hrs by CellTiter-Glo luminescent assay relative to control; format: functional
Outline: (§2)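 10,000 cells per well, treated in sextuplet with DMSO or 5, 10, 20 or 50 μM for 4 h. ATP read by CellTiter-Glo luminescence, normalized to average count of viable trypan-blue-excluding cells per condition, expressed relative to DMSO.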

MCF7 [5] = test: Antiproliferative activity against human MCF7 cells assessed as decrease in ATP level in viable cells after 4 hrs by CellTiter-Glo luminescent assay relative to control; format: functional, cell-based; outline: as §2
MDA-MB-453 [6] = test: Growth inhibition of human MDA-MB-453 cells by trypan blue exclusion assay; format: functional, cell-based
Outline: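 Viability counted by trypan blue exclusion; cells grown at 1×10⁵ cells/mL, counts done in triplicate, mean ± SD relative to DMSO.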

MDA-MB-453 [7] = test: Antiproliferative activity against human MDA-MB-453 cells assessed as decrease in ATP level in viable cells at 20 uM after 4 hrs by CellTiter-Glo luminescent assay relative to control; format: functional; outline: as §2
MDA-MB-453 [8] = test: Cytotoxicity against human MDA-MB-453 cells assessed as decrease in oxygen consumption at 20 uM by Clark-type oxygen electrode analysis; format: functional, cell-based
Outline: (§3)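 After 3 h exposure to 20 μM compound or DMSO, cells trypsinized, PBS-washed, pelleted; 5×10⁶ cells in 0.8 mL PBS with 10% FCS placed in a Clark-type oxygen electrode chamber to measure O2 consumption; duplicate experiments.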

MCF7 [9] = test: Antiproliferative activity against human MCF7 cells after 4 hrs by MTT assay; format: functional, cell-based
Outline: (§4)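 Cells in DMEM with 10% FBS and 1% antibiotics, 37°C, 5% CO2; equal numbers plated in three or more replicates, attached overnight, then exposed to 5, 10, 20 or 50 μM (DMSO vehicle) in complete medium for 4 h. Then 0.5 mg/ml MTT for 1 h, medium replaced with PBS, absorbance at 570 nm minus 690 nm background; compared to DMSO.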

MCF7 [10] = test: Cytotoxicity against human MCF7 cells assessed as decrease in oxygen consumption at 20 uM by Clark-type oxygen electrode analysis; format: functional, cell-based; outline: as §3
MDA-MB-453 [11] = test: Antiproliferative activity against human MDA-MB-453 cells after 4 hrs by MTT assay; format: functional, cell-based; outline: as §4
MDA-MB-453 [12] = test: Antiproliferative activity against human MDA-MB-453 cells assessed as decrease in ATP level in viable cells at >20 uM after 4 hrs by CellTiter-Glo luminescent assay relative to control; format: functional, cell-based; outline: as §2

O=C1C(O)=C(C2=C(Cl)C(=O)c3ccccc3C2=O)C(=O)c2ccccc21
Activity (MDA-MB-453 [1]): 50% | Activity (MCF7 [2]): inactive | viability at 50 µM (MCF7 [3]): 80% | Activity (MDA-MB-453 [4]): 53% | Activity (MCF7 [5]): inactive | IC50 (MDA-MB-453 [6]): 15 µM | Activity (MDA-MB-453 [7]): 60% | Activity (MDA-MB-453 [8]): Active | Activity (MCF7 [9]): inactive | Activity (MCF7 [10]): inactive | Activity (MDA-MB-453 [11]): Dose-dependent effect | Activity (MDA-MB-453 [12]): inactive

COc1ccc2c(c1)C(=O)C(C1=C(Cl)C(=O)c3ccccc3C1=O)=C(O)C2=O
Activity (MDA-MB-453 [1]): 50% | Activity (MCF7 [2]): inactive | viability at 50 µM (MCF7 [3]): 83% | Activity (MDA-MB-453 [4]): 37% | Activity (MCF7 [5]): inactive | IC50 (MDA-MB-453 [6]): 17 µM | Activity (MDA-MB-453 [7]): 60% | Activity (MDA-MB-453 [8]): Active | Activity (MCF7 [9]): inactive | Activity (MCF7 [10]): inactive | Activity (MDA-MB-453 [11]): Dose-dependent effect | Activity (MDA-MB-453 [12]): inactive

CC(C)=CCC[C@]1(C)C=Cc2c(ccc3c2C(=O)C(O)=C(C2=C(Cl)C(=O)c4ccccc4C2=O)C3=O)O1
Activity (MDA-MB-453 [1]): 50% | Activity (MCF7 [2]): inactive | viability at 50 µM (MCF7 [3]): 85% | Activity (MDA-MB-453 [4]): inactive | Activity (MCF7 [5]): inactive | IC50 (MDA-MB-453 [6]): 34 µM | Activity (MDA-MB-453 [7]): 27% | Activity (MDA-MB-453 [8]): Active | Activity (MCF7 [9]): inactive | Activity (MCF7 [10]): inactive | Activity (MDA-MB-453 [11]): Dose-dependent effect | Activity (MDA-MB-453 [12]): inactive
